ChEMBL document CHEMBL1133089 (J Med Chem, 2000)
pEC50, pKi: −log10 of the molar value.

Columns and labels:
[1] = target: T1, Neuronal acetylcholine receptor subunit alpha-7 (Rattus norvegicus, UniProt Q05941); test: Potency was determined by measuring current activation in Xenopus oocytes expressing rat alpha-7 nAChRs; assay type: cell-based, Oocyte
In short: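 Xenopus oocytes injected with cRNA for rat α7 nAChR and recorded 3-10 days after injection. Read-out is evoked current activation. Intrinsic activity scaled in each oocyte to the current elicited by 3 mM acetylcholine, set as 100%.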

[2] = target: T1, Neuronal acetylcholine receptor subunit alpha-7; test: Binding affinity in rat hippocampi against Nicotinic acetylcholine receptor alpha7; assay type: tissue-based, Hippocampus
In short: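 Incubated with 5 nM [¹²⁵I]α-bungarotoxin and 1 mg/mL BSA for 2 h at 21 °C. Collected on GF/C filters pretreated with 1% BSA/0.01% PEI. IC50 from six concentrations in triplicate.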

[3] = target: Neuronal acetylcholine receptor; alpha4/beta2 (Rattus norvegicus, UniProt P09483+P12390); test: Binding affinity in rat forebrain against Nicotinic acetylcholine receptor alpha4-beta2
In short: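 Captured on GF/B filters treated with 0.01% PEI and counted by scintillation. Nonspecific binding taken with 100 µM carbachol. IC50 fitted from five concentrations run in triplicate.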

T1 sequence (Q05941 whole entry): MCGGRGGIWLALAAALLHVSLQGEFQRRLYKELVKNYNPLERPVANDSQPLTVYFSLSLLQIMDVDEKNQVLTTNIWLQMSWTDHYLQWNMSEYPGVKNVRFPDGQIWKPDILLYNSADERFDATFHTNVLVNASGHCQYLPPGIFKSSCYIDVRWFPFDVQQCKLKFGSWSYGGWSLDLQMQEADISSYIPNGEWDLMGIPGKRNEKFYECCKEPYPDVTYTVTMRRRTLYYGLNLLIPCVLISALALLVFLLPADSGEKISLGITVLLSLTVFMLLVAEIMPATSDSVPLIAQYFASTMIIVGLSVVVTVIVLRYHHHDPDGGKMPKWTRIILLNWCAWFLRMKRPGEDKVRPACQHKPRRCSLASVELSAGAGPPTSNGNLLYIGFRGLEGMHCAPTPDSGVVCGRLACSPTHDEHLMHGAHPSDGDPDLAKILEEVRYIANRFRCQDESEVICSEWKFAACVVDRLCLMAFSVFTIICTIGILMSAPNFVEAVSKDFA
Sequence of Neuronal acetylcholine receptor; alpha4/beta2 (P09483 whole entry): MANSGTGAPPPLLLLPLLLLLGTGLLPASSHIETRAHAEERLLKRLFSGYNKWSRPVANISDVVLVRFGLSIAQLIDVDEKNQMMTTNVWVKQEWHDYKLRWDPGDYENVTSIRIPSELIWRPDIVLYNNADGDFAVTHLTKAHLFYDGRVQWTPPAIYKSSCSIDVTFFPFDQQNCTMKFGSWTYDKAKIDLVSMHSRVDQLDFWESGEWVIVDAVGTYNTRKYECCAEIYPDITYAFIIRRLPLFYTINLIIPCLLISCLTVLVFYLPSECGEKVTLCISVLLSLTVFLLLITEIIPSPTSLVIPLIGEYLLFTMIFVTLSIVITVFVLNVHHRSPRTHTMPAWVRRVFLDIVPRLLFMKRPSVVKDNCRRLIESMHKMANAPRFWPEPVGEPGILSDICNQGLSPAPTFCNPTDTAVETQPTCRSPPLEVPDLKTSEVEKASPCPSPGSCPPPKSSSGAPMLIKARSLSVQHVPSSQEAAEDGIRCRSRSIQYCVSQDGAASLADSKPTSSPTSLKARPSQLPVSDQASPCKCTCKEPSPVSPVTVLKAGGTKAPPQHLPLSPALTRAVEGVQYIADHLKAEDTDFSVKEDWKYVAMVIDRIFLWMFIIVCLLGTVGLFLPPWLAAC
Sequence of Neuronal acetylcholine receptor; alpha4/beta2 (P12390 whole entry): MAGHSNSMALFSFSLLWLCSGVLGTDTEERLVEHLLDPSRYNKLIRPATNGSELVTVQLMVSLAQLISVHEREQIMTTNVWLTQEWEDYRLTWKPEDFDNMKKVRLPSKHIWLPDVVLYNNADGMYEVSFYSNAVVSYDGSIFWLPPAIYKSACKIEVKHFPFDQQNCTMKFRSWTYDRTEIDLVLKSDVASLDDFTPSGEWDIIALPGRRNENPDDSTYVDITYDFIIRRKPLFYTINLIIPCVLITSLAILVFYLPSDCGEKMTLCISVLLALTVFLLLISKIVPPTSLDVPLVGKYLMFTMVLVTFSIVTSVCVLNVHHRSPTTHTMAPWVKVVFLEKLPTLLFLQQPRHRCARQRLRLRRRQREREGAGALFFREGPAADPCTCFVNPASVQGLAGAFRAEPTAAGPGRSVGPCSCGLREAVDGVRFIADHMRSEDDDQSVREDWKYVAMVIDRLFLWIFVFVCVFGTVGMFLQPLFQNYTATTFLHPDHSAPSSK

SMILES	pEC50 [1]	pKi [2]	pKi [3]
O=C1NCC2(CN3CCC2CC3)O1 (single isomer, unassigned; (-))	1.68	–	–
CN1C(=O)NCC12CN1CCC2CC1 (configuration not stated)	–	< 4.89	–
O=C1NCC2(CN3CCC2CC3)N1 (configuration not stated)	–	< 4.89	–
CCN1CC2(CN3CCC2CC3)OC1=O (configuration not stated)	–	6.16	6.77
O=C1NC2(CO1)CN1CCC2CC1 (configuration not stated)	–	< 5.37	–
O=C1CC2(CN1)CN1CCC2CC1 (configuration not stated)	–	5.40	–
